Results from ChEMBL document CHEMBL4014342, “Subtly Modulating Glycogen Synthase Kinase 3 β: Allosteric Inhibitor Development and Their Potential for the Treatment of Chronic Diseases” (J Med Chem, 2017).
pIC50: −log10 of the molar value. Blank lines part the entries; values can stand above or below the compound they belong to. Calls of active or inactive are those of the source. The rule behind the calls is not given here.

Legend:
[1] = target: T1, Glycogen synthase kinase-3 beta (Homo sapiens, UniProt P49841); experiment: Allosteric inhibition of human recombinant full length N-terminal GST-tagged GSK3beta expressed in fall armyworm Sf9 cells after 30 min in presence of ATP by kinase glo luminescent assay
Method in brief: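 Human recombinant GSK-3β (20 ng) with prephosphorylated peptide substrate, 50 μM in the 20 μL substrate mix, and ATP, 2 μM in that mix. Buffer: 50 mM HEPES pH 7.5, 1 mM EDTA, 1 mM EGTA, 15 mM Mg acetate; DMSO ≤1%. Incubated 30 min at 30 °C, then Kinase-Glo added and luminescence read after 10 min.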
Target sequence in this assay (P49841 whole entry): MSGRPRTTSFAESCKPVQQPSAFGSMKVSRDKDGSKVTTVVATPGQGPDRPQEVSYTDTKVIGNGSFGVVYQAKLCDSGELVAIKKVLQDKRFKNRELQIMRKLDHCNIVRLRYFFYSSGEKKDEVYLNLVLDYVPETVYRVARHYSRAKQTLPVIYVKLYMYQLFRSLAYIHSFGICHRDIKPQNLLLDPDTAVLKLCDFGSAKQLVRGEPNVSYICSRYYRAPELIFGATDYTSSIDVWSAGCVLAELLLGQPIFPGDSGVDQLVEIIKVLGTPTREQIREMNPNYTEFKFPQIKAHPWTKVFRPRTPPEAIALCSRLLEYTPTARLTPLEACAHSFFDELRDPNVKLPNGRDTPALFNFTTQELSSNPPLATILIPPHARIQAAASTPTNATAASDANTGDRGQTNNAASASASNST

[2] = target: T1, Glycogen synthase kinase-3 beta; experiment: Non-competitive allosteric inhibition of human recombinant full length N-terminal GST-tagged GSK3beta expressed in fall armyworm Sf9 cells at 2 to 5 uM using GS2 as substrate measured at varying substrate levels and constant ATP levels after 30 mins by Double-reciprocal plot analysis
Method in brief: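 Human recombinant GSK-3β kinetics with GS-2 substrate varied from 12.5 to 100 μM, ATP held at 1 μM, and inhibitor at 2 or 5 μM. Analyzed by Lineweaver–Burk double-reciprocal plots. Each point is the mean of two experiments, each run in duplicate.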
Target sequence in this assay (P49841 whole entry, looked up): as the sequence (P49841 whole entry) above

[3] = target: T1, Glycogen synthase kinase-3 beta; experiment: Non-competitive allosteric inhibition of human recombinant full length N-terminal GST-tagged GSK3beta expressed in fall armyworm Sf9 cells at 2.5 to 5 uM using GS2 as substrate measured at constant substrate levels and varying ATP levels after 30 mins by ADP-Glo kinase Assay
Method in brief: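 Human recombinant GSK-3β kinetics with ATP varied from 1 to 50 μM, inhibitor at 2.5 or 5 μM, and GS-2 held constant, stated as 25 μM in the methods and 12.5 μM in the legend. Read by ADP-Glo and analyzed by double-reciprocal plots. Each point is the mean of two experiments, each run in duplicate.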
Target sequence in this assay (P49841 whole entry, looked up): as the sequence (P49841 whole entry) above

[4] = target: T1, Glycogen synthase kinase-3 beta; experiment: Allosteric inhibition of GSK3beta in human […] cells assessed as decrease in beta-catenin translocation from cytoplasm to nucleus at 10 uM after 72 hrs by DAPI-satining based confocal microscopic analysis; type: cell-based
Method in brief: (§1)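 LN18 glioblastoma cells (DMEM, 10% FBS, 2 mM glutamine) and SH-SY5Y neuroblastoma cells (DMEM, 10% FBS, 10 mM glutamine; 37 °C, 5% CO2) were grown on glass coverslips and exposed to compound at 10 μM for 72 h, with vehicle controls. Cells were fixed in 4% paraformaldehyde and permeabilized with Triton X-100. β-Catenin was stained with mouse anti-β-catenin and an Alexa-488 secondary, nuclei with DAPI, and localization imaged by confocal microscopy.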
Target sequence in this assay (P49841 whole entry, looked up): as the sequence (P49841 whole entry) above

[5] = target: T1, Glycogen synthase kinase-3 beta; experiment: Allosteric inhibition of GSK3beta in human LN18 cells assessed as decrease in beta-catenin translocation from cytoplasm to nucleus at 10 uM after 72 hrs by DAPI-satining based confocal microscopic analysis; type: cell-based; method in brief: as §1
Target sequence in this assay (P49841 whole entry, looked up): as the sequence (P49841 whole entry) above

[6] = Cytotoxicity against motor neurons obtained from SMA patient derived iPSC assessed as cell death at >1.25 uM after 7 days; type: cell-based; settings: human, motor neuron, 168 h
Method in brief: (§2)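 SMA type I/II patient iPSCs were differentiated into motor neurons over 15 days: LDN/SB431542, retinoic acid, BDNF, smoothened agonist, then DAPT/Ara-C. Cells were dissociated onto astrocyte-coated wells in Neurobasal with B27/N2 and BDNF, GDNF and CNTF, and treated 7 days with DMSO or increasing compound concentrations. After fixation, cells were immunostained for Islet1/MAP2 with Hoechst nuclear stain and imaged automatically. Survival is expressed as Islet1+ MN counts relative to DMSO wells, for each line.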

Motor neuron = experiment: Increase in survival of motor neurons obtained from SMA patient derived iPSC after 7 days by Hoechst 33342-staining based fluorescence assay; type: functional, cell-based; settings: Homo sapiens; method in brief: as §2
Myoblast [7] = experiment: Induction of myoblast differentiation in CDM1 patient-derived human primary myoblasts assessed as increase in desmin expression after 4 days by Western blot analysis; type: functional, cell-based
Method in brief: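 CDM1 patient primary myoblasts, about 1,000 repeats and fewer than 15–20 passages, with control myoblasts. Grown in F10-based medium, then switched to fusion medium (DMEM, horse serum, insulin) changed daily. Compound in DMSO was added at different doses with fresh fusion medium each day. After 4 days, myotube RIPA extracts were probed by Western blot for desmin, with actin as control.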

Myoblast [8] = experiment: Induction of myoblast differentiation in CDM1 patient-derived human primary myoblasts after 4 days by bright field microscopic method; type: functional, cell-based

- pIC50 [1]: < 4.70
SMILES: CCCCCCCCCCCC(=O)NNC(=O)c1c(O)c2ccccc2n(CC(C)C)c1=O

- pIC50 [1]: < 4.70
SMILES: Cn1c(=O)c(C(=O)NNC(=O)CCc2c[nH]c3ccccc23)c(O)c2ccccc21

- pIC50 [1]: < 4.70
SMILES: CCCCCCCC(=O)NNC(=O)c1c(O)nc2ccccc2c1O

- pIC50 [1]: 5.15
SMILES: CCCCCCCC(=O)NNC(=O)c1c(O)c2ccccc2n(CC=C(C)C)c1=O

- pIC50 [1]: < 4.70
SMILES: CCCCCCCC(=O)NNC(=O)c1c(O)c2ccccc2n(CC)c1=O

- pIC50 [1]: < 4.70
SMILES: CCn1c(=O)c(C(=O)NNC(=O)CCc2ccc(O)cc2)c(O)c2ccccc21

- inhibition [2]: Active
- inhibition [3]: Active
SMILES: CCCCCCCCCCCC(=O)NNC(=O)c1c(O)c2ccc(Cl)cc2n(CC)c1=O

- pIC50 [1]: < 4.70
SMILES: CCn1c(=O)c(C(=O)NNC(=O)CCc2c[nH]c3ccccc23)c(O)c2ccccc21

- pIC50 [1]: < 4.70
SMILES: Cn1c(=O)c(C(=O)NNCCC#N)c(O)c2ccccc21

- pIC50 [1]: < 4.70
SMILES: Cn1c(=O)c(C(=O)NCC(=O)NCC(=O)OCc2ccccc2)c(O)c2ccccc21

- pIC50 [1]: < 4.70
SMILES: CCCCCCNC(=O)c1c(O)c2ccccc2n(C)c1=O

- inhibition [4]: inactive
- inhibition [5]: inactive
SMILES: Cn1cc(C2=C(c3ccc(Cl)cc3Cl)C(=O)NC2=O)c2ccccc21

- pIC50 [1]: < 4.70
SMILES: Cn1c(=O)c(C(=O)NNC(=O)Cc2ccccc2)c(O)c2ccccc21

- pIC50 [1]: 5.11
SMILES: CCCCCCCCCCCC(=O)NNC(=O)c1c(O)c2ccccc2n(CC=C(C)C)c1=O

- pIC50 [1]: < 4.70
SMILES: Cn1c(=O)c(C(=O)NNC(=O)c2ccccc2)c(O)c2ccccc21

- inhibition [4]: inactive
- inhibition [5]: inactive
SMILES: O=C1Cc2c([nH]c3ccc([N+](=O)[O-])cc23)-c2ccccc2N1 [ALSTERPAULLONE]
- Activity [6]: Toxic

- pIC50 [1]: < 4.70
SMILES: CC(=O)NNC(=O)c1c(O)c2ccccc2n(C)c1=O

- pIC50 [1]: < 4.70
SMILES: CCCCCCCC(=O)NNC(=O)c1c(O)c2cc(F)ccc2[nH]c1=O

- inhibition [4]: Active
- inhibition [5]: Active
- inhibition [2]: Active
- inhibition [3]: Active
SMILES: CCCCCCCCCCCC(=O)NNC(=O)c1c(O)c2cc(Br)ccc2n(CC)c1=O
- Activity (Motor neuron): Dose-dependent effect
- Activity (Myoblast [7]): Active
- Activity [6]: Non-Toxic
- Activity (Myoblast [8]): Dose-dependent effect

- inhibition [4]: Active
- inhibition [5]: Active
SMILES: CCCCCCCCCCCC(=O)NNC(=O)c1c(O)c2ccccc2n(CC)c1=O
- Activity (Motor neuron): Dose-dependent effect
- Activity [6]: Non-Toxic
